Measurements: ChEMBL document CHEMBL4251705, “Y08060: A Selective BET Inhibitor for Treatment of Prostate Cancer” (ACS Med Chem Lett, 2018)
Activity calls are given as the source filed them. The calls are words filed in the database; no cut-off is given here.

The molecules below were run on LNCaP (assay: Antiproliferative activity against human LNCAP cells after 96 hrs by Cell-Titer glo reagent based luminescence assay). Details: not given.
Format: functional
In short: (§1)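 Cell viability read by CellTiter-Glo luminescence; IC50 derived from the viability data.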
In the case of `CCNC(=O)C[C@@H]1N=C(c2ccc(Cl)cc2)c2cc(OC)ccc2-n2c(C)nnc21`, the Activity is reported as “Active”. `COc1ccc(Br)cc1S(=O)(=O)Nc1ccc2c(c1)OC(C)(C)C(=O)N2` showed an IC50 of 6.28 µM.

The molecules below were run against CREB-binding protein/Histone acetyltransferase p300 (Homo sapiens) (UniProt Q09472+Q92793) (assay: Inhibition of human His6-tagged CBP (R1081 to G1197 residues)/EP300 (A1040 to G1161 residues) expressed in Escherichia coli BL21 (DE3) cells by SYPRO Orange-dye based fluorescence thermal shift assay). Details: not given.
CREB-binding protein/Histone acetyltransferase p300 (Homo sapiens), sequence (Q09472 whole entry, looked up, the tested form may be a part): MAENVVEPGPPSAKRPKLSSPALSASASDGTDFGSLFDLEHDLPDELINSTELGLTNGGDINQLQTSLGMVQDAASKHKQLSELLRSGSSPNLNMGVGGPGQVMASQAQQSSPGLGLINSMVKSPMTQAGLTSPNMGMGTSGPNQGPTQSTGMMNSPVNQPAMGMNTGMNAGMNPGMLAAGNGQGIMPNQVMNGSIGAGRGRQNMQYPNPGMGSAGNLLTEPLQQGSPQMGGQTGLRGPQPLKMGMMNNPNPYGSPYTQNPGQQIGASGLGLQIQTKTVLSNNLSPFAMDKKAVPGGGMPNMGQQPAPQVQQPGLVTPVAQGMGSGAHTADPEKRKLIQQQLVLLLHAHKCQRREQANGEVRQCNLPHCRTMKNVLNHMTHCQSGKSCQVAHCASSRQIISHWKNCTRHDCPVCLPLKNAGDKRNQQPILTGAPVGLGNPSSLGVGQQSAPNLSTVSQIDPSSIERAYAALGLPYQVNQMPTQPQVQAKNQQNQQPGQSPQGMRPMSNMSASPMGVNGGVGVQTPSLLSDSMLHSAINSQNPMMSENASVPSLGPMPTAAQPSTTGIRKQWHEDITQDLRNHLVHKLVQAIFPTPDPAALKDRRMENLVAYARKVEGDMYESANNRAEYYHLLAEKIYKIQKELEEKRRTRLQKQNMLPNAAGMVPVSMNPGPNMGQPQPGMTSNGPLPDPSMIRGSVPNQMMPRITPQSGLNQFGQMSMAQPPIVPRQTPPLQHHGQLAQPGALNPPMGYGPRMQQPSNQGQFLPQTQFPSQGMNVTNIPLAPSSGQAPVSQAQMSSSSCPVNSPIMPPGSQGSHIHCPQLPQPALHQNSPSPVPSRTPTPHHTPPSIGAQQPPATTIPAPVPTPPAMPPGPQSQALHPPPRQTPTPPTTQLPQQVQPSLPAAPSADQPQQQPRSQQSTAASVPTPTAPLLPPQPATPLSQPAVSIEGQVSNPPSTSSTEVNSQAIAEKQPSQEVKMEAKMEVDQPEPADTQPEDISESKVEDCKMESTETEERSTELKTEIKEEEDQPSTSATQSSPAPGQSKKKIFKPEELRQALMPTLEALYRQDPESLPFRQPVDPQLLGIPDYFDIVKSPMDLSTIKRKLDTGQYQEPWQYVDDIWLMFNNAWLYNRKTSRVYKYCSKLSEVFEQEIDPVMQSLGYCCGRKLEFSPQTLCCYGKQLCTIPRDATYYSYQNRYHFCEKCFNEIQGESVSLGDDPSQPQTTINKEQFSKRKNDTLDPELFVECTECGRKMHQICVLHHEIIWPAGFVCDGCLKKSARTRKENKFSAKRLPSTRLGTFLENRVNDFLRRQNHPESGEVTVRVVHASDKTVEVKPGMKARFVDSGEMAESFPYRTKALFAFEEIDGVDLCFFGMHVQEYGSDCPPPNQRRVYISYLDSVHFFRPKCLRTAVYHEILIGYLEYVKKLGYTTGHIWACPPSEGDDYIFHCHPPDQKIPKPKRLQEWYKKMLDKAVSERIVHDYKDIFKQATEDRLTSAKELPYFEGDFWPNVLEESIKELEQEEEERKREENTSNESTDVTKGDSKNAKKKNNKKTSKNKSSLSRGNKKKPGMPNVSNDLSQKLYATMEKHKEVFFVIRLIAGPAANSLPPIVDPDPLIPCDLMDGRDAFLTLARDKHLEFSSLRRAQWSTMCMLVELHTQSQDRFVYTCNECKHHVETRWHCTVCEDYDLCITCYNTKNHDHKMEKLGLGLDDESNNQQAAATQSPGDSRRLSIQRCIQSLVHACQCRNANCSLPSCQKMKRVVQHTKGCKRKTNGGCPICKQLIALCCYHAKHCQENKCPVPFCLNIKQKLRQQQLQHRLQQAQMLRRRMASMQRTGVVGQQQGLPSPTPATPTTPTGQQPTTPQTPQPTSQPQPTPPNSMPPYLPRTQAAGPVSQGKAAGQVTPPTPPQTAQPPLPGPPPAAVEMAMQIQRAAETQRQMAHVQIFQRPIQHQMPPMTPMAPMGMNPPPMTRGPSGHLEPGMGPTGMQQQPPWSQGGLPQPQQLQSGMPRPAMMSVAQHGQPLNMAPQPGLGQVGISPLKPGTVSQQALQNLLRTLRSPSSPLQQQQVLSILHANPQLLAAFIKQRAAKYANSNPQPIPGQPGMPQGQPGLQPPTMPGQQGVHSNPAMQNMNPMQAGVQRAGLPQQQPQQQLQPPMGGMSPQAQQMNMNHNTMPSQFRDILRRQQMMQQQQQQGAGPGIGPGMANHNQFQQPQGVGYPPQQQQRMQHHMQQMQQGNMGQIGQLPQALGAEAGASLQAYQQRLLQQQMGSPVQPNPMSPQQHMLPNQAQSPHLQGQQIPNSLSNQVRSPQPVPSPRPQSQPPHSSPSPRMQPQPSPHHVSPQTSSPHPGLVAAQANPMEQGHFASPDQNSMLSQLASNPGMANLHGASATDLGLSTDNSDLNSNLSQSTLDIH
CREB-binding protein/Histone acetyltransferase p300 (Homo sapiens), sequence (Q92793 whole entry, looked up, the tested form may be a part): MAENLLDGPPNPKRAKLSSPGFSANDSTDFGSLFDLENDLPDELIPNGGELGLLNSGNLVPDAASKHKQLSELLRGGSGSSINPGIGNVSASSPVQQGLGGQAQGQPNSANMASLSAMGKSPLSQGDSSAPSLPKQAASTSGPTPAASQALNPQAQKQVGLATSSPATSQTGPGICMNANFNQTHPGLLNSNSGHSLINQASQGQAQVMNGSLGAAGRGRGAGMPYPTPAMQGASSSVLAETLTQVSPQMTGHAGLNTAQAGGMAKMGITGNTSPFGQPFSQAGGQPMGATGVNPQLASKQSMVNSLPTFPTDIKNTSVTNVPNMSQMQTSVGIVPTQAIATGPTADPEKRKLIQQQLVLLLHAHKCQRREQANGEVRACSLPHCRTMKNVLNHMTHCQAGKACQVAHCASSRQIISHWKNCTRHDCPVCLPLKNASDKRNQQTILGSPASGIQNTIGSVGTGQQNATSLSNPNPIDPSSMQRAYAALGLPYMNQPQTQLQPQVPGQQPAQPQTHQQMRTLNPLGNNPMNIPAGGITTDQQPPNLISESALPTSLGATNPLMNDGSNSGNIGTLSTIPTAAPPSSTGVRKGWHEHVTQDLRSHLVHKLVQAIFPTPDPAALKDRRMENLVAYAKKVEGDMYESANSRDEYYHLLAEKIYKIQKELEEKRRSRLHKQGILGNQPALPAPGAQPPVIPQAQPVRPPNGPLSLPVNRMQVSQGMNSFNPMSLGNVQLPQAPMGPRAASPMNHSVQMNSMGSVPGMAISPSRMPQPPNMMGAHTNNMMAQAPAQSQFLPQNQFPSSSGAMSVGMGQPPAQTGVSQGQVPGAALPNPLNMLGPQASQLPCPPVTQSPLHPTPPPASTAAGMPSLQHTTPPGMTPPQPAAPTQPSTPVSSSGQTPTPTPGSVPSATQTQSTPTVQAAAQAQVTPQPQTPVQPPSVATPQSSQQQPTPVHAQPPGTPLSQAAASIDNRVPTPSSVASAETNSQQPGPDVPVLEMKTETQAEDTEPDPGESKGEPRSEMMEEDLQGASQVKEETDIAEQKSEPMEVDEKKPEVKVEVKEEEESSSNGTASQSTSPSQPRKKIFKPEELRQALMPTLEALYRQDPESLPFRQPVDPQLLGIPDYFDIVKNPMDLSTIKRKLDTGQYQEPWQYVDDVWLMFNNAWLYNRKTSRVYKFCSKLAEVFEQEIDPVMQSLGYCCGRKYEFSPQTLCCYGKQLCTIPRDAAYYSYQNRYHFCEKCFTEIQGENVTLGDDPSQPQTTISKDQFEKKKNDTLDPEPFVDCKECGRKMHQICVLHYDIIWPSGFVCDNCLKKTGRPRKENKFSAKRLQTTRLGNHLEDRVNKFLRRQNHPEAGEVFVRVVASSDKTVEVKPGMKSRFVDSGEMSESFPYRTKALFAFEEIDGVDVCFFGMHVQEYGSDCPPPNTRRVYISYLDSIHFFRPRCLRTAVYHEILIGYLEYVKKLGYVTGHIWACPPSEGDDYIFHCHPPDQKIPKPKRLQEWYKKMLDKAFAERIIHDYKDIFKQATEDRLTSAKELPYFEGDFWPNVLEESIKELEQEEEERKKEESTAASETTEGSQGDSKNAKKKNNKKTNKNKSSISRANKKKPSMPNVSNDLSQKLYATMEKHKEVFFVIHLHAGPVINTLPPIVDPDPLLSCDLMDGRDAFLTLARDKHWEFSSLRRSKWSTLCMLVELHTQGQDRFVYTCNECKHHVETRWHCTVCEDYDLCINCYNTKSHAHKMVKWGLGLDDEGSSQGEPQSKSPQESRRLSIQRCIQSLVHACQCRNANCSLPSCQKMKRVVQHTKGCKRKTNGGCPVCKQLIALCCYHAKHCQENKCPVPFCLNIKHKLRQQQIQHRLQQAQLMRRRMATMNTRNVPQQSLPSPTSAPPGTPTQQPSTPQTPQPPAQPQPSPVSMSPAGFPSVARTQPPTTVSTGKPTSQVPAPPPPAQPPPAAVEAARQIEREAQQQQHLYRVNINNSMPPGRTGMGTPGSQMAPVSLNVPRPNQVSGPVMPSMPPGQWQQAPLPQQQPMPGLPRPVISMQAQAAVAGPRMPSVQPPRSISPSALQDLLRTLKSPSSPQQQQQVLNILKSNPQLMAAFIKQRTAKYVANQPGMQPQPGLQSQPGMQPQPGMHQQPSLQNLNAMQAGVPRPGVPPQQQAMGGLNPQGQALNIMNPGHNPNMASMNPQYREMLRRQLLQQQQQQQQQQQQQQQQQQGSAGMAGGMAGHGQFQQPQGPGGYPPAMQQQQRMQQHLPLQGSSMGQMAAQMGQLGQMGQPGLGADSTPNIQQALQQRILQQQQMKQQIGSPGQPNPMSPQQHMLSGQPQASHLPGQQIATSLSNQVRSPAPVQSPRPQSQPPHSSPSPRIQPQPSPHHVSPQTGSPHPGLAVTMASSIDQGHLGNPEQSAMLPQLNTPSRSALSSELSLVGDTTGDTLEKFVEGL
For `COc1ccc(Br)cc1S(=O)(=O)Nc1ccc2c(c1)OC(C)(C)C(=O)N2`, the “thermal shift binding activity (active/inactive)” value was “Active”.

Each molecule was assayed on DU-145 (assay: Antiproliferative activity against human DU145 cells after 96 hrs by Cell-Titer glo reagent based luminescence assay). Details: DU-145, 96 h.
Format: functional
In short: as §1
`COc1ccc(Br)cc1S(=O)(=O)Nc1ccc2c(c1)OC(C)(C)C(=O)N2` showed an IC50 of 30.9 µM.

The molecules below were run against T1, Bromodomain-containing protein 4 (Homo sapiens, UniProt O60885). Details: not given.
With `COc1ccc(Br)cc1S(=O)(=O)Nc1ccc2c(c1)OC(C)(C)C(=O)N2` the ΔTm was 4.5 °C.

These molecules were tested on LNCaP C4-2B (assay: Antiproliferative activity against human C4-2B cells after 96 hrs by Cell-Titer glo reagent based luminescence assay). Details: not given.
Format: functional
In short: as §1
With `CCNC(=O)C[C@@H]1N=C(c2ccc(Cl)cc2)c2cc(OC)ccc2-n2c(C)nnc21` the Activity was “Active”. `COc1ccc(Br)cc1S(=O)(=O)Nc1ccc2c(c1)OC(C)(C)C(=O)N2` was tested, and the IC50 was 6.56 µM.

What follows are molecules tested against T1, Bromodomain-containing protein 4 (assay: Inhibition of human His6-tagged BRD4 BD1 (N44 to E168 residues) expressed in Escherichia coli BL21 (DE3) cells using H-SGRGK(Ac)GGK(Ac)GLGK(Ac)GGAK(Ac)RHRK-Biotin-OH as substrate after 2.5 hrs by AlphaScreen assay). Details: read-out: IC50.
Molecule `COc1ccc(Br)cc1S(=O)(=O)Nc1ccc2c(c1)OC(C)(C)C(=O)N2` has an IC50 of 1.99 µM.

Each molecule was assayed on CWR22R (assay: Antiproliferative activity against human 22Rv1 cells after 96 hrs by Cell-Titer glo reagent based luminescence assay). Details: not given.
Format: functional
In short: as §1
For `CCNC(=O)C[C@@H]1N=C(c2ccc(Cl)cc2)c2cc(OC)ccc2-n2c(C)nnc21`, the Activity was “Active”.

Same assay, conditions: 22Rv1, 96 h
For `COc1ccc(Br)cc1S(=O)(=O)Nc1ccc2c(c1)OC(C)(C)C(=O)N2`, the IC50 was 4.85 µM.

The molecules below were run on PC-3 (assay: Antiproliferative activity against human PC3 cells after 96 hrs by Cell-Titer glo reagent based luminescence assay). Details: PC-3, 96 h.
Format: functional
In short: as §1
`COc1ccc(Br)cc1S(=O)(=O)Nc1ccc2c(c1)OC(C)(C)C(=O)N2` gave an IC50 of 21 µM.
